From ChEMBL document CHEMBL4339200, “Structure-based Discovery of Phenyl (3-Phenylpyrrolidin-3-yl)sulfones as Selective, Orally Active RORγt Inverse Agonists” (ACS Med Chem Lett, 2019) come the findings set out here.

SMILES strings stand for the structures.

The target of data set [1] is T1, Cytochrome P450 1A2 (Homo sapiens, UniProt P05177).
T1 sequence (P05177 whole entry): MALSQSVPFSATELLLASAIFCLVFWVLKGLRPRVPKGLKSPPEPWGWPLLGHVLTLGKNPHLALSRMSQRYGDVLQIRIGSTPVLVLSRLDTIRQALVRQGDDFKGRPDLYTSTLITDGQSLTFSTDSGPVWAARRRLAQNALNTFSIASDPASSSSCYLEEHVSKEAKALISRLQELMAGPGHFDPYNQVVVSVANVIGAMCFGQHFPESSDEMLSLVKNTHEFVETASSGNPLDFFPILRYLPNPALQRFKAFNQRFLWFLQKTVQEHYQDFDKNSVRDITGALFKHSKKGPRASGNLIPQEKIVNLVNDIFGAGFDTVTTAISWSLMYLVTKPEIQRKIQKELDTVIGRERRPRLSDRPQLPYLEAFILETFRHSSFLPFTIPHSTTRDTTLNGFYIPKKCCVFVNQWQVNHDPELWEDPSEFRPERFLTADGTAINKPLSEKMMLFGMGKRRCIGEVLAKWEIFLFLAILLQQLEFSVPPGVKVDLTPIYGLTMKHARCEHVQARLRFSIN
Put plainly: Inhibition of CYP1A2 (unknown origin). The format is ADME.

For data set [2], the target named is T2, PXR (NR1I2) (Homo sapiens, UniProt O75469).
T2 sequence (O75469 whole entry): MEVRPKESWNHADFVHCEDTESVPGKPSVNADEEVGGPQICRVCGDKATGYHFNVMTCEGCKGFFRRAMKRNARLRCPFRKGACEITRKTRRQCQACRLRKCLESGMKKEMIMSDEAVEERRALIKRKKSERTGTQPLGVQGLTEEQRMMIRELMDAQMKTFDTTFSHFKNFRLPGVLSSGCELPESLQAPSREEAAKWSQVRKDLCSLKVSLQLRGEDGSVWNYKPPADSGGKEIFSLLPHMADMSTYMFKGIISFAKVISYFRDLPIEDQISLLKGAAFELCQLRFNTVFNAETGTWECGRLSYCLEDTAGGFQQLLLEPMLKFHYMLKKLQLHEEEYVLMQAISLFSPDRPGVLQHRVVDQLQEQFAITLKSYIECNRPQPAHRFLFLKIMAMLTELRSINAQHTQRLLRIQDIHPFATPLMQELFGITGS
As to the kind of experiment: Transactivation of PXR in human HepG2 cells relative to rifampicin. The data set is classed as ADME, cell-based. The conditions noted are these: read-out: %max.

The nature of data set [3]: Tmax in Balb/c mouse at 10 mg/kg, po. The format is ADME, organism-based. The conditions noted are these: in vivo. A digest of the protocol: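 Balb/c mice given a single intravenous dose of 2 mg/kg or an oral dose of 10 mg/kg. Plasma exposure was followed to derive Cmax, Tmax, AUC, t1/2, clearance, Vss and oral bioavailability (F).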

On to `O=C(O)[C@H]1CC[C@H](C(=O)N2CC[C@](c3ccc(C(F)(C(F)(F)F)C(F)(F)F)cc3)(S(=O)(=O)c3ccc(F)cc3)C2)CC1`, for which, in data set [1], the IC50 was above 20 µM. Further, in data set [2], the Emax is 18%. Further, in data set [3], the Tmax was found to be 2 h.
